From ChEMBL document CHEMBL5705888, “Substrate specificity and inhibitors of LRRK2, a protein kinase mutated in Parkinson's disease” (Biochem J, 2009)
Activity calls are given as the source filed them. No cut-off for these calls is given here.

What was measured:
[1] = molecular target: Leucine-rich repeat serine/threonine-protein kinase 2 (Homo sapiens, UniProt Q5S007); test: Inhibition of LRRK2 in human Flp-In-T-REx-293 cells assessed as inhibition of ERM phosphorylation at 10 uM incubated for 1 hr in presence of LRRKtide by immunoblot analysis; assay type: cell-based
Procedure, shortened: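 Flp-in T-REx cells carrying GFP-tagged G14V-Rho were left uninduced or induced with 1 μg/ml doxycycline. At 7 h, compound at 10 μM was added for 1 h. Cells were lysed in SDS lysis buffer, run on 4–12% gels and immunoblotted with pan-phospho-ERM antibody (1 μg/ml in milk/TBST containing 10 μg/ml LRRKtide).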

Homo sapiens = organism: Homo sapiens; test: Inhibition of PHK (unknown origin) at 10 uM incubated for 30 mins in presence of [gamma-33P]ATP by multidrop micro reagent based assay relative to control; values are per cent of control
[2] = molecular target: Rho-associated protein kinase 2 (Homo sapiens, UniProt O75116); test: Inhibition of ROCK2 in human Flp-In-T-REx-293 cells harboring GFP-tagged constitutively active G14V-Rho mutant assessed as inhibition of MYPT phosphorylation at Thr850 at 10 uM incubated for 1 hr by immunoblot analysis; assay type: cell-based
Procedure, shortened: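 Flp-In T-REx cells carrying GFP-tagged G14V-Rho were induced with 1 μg/ml doxycycline in the medium. Seven hours after induction, cells were treated with 10 μM inhibitor for 1 h. They were then lysed directly in SDS lysis buffer and run on 4–12% gels. Blots were probed with anti-MYPT pThr850 (1 μg/ml in 5% BSA/TBST), followed by HRP secondary and ECL detection.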

[3] = molecular target: T1, Serine/threonine-protein kinase STK11 (Homo sapiens) (UniProt Q15831); test: Inhibition of LKB1 (unknown origin) at 10 uM incubated for 30 mins in presence of [gamma-33P]ATP by multidrop micro reagent based assay relative to control; values are per cent of control
T1 sequence (whole entry): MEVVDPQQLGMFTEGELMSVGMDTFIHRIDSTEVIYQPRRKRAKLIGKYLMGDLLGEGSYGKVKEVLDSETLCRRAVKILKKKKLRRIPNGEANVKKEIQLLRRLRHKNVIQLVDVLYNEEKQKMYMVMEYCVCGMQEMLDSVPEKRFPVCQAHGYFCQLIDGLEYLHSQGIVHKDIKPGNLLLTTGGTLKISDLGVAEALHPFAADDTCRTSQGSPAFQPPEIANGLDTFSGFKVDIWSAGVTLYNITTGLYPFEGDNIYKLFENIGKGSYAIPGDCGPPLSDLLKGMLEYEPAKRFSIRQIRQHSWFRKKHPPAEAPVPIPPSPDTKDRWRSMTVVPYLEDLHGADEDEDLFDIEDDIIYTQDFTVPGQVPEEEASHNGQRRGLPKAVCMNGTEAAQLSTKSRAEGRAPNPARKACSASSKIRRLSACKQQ

[4] = molecular target: T2, Inhibitor of nuclear factor kappa-B kinase subunit beta (Homo sapiens) (UniProt O14920); test: Inhibition of IKKbeta (unknown origin) at 1 uM incubated for 30 mins in presence of [gamma-33P]ATP by multidrop micro reagent based assay relative to control; values are per cent of control
T2 sequence (whole entry): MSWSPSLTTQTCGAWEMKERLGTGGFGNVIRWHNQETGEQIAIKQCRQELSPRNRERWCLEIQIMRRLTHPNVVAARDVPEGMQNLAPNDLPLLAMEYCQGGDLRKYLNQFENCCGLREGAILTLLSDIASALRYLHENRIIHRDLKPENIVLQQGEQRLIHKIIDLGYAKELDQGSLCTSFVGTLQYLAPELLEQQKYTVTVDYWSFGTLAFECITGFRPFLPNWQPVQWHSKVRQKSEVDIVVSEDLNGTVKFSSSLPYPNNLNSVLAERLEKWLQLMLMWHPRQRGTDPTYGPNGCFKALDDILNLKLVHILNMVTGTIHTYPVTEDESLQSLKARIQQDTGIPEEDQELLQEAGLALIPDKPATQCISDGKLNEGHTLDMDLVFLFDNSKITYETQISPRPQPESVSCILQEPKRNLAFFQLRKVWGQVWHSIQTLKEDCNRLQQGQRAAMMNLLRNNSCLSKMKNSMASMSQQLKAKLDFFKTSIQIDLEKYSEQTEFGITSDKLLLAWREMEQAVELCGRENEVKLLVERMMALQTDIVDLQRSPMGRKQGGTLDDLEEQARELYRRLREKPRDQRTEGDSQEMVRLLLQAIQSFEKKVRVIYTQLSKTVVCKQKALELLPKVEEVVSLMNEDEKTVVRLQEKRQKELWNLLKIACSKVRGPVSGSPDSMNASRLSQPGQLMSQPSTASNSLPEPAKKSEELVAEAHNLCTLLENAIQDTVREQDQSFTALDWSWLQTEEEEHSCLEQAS

[5] = molecular target: T3, Mitogen-activated protein kinase 12 (Homo sapiens) (UniProt P53778); test: Inhibition of p38gamma MAPK (unknown origin) at 1 uM incubated for 30 mins in presence of [gamma-33P]ATP by multidrop micro reagent based assay relative to control; values are per cent of control
T3 sequence (whole entry): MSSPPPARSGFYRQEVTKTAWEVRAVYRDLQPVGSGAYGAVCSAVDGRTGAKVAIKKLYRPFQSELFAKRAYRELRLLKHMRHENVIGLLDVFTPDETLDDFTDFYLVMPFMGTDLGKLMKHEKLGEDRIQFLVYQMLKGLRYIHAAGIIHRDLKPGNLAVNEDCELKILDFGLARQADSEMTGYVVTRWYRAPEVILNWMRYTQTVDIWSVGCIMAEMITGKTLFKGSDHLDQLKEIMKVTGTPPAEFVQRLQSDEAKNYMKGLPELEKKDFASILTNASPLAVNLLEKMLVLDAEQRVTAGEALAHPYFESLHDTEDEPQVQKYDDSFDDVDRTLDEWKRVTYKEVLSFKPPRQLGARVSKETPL

[6] = molecular target: Insulin-like growth factor 1 receptor (Homo sapiens) (UniProt P08069); test: Inhibition of IGF-1R (unknown origin) at 1 uM incubated for 30 mins in presence of [gamma-33P]ATP by multidrop micro reagent based assay relative to control; values are per cent of control
[7] = molecular target: Calcium/calmodulin-dependent protein kinase type 1 (Homo sapiens) (UniProt Q14012); test: Inhibition of CaMK1 (unknown origin) at 1 uM incubated for 30 mins in presence of [gamma-33P]ATP by multidrop micro reagent based assay relative to control; values are per cent of control
Calcium/calmodulin-dependent protein kinase type 1 (Homo sapiens), sequence (Q14012 whole entry, looked up): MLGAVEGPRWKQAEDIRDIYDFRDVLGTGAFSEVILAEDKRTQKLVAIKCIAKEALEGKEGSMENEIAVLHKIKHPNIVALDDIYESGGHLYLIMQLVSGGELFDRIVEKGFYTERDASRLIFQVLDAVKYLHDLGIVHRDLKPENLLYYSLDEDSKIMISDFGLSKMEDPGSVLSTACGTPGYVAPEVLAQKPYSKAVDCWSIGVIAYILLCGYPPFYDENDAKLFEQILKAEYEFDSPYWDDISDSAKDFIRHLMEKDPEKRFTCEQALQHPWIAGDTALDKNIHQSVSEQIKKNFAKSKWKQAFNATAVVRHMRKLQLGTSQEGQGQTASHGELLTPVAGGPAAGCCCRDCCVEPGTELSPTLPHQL

Insulin-like growth factor 1 receptor (Homo sapiens), sequence (P08069 31-736 limits assumed): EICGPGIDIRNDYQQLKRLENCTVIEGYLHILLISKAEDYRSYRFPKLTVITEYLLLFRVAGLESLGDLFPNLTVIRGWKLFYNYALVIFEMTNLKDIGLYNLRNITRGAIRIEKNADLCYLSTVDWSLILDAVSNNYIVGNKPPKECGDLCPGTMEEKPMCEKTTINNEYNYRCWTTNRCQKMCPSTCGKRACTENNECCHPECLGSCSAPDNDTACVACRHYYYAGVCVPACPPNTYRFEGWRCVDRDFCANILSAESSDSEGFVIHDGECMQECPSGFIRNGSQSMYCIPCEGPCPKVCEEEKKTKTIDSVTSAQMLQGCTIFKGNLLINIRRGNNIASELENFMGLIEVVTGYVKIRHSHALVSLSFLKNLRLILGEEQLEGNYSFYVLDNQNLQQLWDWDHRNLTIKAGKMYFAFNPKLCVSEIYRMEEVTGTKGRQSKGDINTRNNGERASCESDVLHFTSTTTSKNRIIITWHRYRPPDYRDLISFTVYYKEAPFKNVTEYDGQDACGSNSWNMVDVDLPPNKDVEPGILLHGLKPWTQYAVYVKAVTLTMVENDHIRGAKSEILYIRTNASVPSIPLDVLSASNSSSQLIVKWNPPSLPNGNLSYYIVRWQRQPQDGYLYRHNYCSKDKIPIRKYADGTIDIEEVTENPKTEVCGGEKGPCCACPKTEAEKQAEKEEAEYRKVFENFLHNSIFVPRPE
Insulin-like growth factor 1 receptor (Homo sapiens), sequence (P08069 741-1367 limits assumed): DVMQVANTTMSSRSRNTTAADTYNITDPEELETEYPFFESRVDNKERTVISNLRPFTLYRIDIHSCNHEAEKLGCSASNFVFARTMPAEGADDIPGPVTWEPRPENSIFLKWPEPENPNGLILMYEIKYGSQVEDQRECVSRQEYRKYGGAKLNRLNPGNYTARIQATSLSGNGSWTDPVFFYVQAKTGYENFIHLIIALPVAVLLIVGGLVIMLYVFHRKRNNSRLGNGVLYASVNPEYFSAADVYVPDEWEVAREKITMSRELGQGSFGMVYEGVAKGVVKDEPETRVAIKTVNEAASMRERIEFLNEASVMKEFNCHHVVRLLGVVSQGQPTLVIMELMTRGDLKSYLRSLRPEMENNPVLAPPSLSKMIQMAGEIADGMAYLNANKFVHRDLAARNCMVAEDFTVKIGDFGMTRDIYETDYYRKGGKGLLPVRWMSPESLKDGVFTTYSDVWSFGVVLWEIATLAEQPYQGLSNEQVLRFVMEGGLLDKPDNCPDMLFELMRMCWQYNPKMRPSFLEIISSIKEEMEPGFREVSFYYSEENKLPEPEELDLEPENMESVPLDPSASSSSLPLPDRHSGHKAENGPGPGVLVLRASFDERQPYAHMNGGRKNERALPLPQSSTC
Leucine-rich repeat serine/threonine-protein kinase 2, sequence (Q5S007 whole entry): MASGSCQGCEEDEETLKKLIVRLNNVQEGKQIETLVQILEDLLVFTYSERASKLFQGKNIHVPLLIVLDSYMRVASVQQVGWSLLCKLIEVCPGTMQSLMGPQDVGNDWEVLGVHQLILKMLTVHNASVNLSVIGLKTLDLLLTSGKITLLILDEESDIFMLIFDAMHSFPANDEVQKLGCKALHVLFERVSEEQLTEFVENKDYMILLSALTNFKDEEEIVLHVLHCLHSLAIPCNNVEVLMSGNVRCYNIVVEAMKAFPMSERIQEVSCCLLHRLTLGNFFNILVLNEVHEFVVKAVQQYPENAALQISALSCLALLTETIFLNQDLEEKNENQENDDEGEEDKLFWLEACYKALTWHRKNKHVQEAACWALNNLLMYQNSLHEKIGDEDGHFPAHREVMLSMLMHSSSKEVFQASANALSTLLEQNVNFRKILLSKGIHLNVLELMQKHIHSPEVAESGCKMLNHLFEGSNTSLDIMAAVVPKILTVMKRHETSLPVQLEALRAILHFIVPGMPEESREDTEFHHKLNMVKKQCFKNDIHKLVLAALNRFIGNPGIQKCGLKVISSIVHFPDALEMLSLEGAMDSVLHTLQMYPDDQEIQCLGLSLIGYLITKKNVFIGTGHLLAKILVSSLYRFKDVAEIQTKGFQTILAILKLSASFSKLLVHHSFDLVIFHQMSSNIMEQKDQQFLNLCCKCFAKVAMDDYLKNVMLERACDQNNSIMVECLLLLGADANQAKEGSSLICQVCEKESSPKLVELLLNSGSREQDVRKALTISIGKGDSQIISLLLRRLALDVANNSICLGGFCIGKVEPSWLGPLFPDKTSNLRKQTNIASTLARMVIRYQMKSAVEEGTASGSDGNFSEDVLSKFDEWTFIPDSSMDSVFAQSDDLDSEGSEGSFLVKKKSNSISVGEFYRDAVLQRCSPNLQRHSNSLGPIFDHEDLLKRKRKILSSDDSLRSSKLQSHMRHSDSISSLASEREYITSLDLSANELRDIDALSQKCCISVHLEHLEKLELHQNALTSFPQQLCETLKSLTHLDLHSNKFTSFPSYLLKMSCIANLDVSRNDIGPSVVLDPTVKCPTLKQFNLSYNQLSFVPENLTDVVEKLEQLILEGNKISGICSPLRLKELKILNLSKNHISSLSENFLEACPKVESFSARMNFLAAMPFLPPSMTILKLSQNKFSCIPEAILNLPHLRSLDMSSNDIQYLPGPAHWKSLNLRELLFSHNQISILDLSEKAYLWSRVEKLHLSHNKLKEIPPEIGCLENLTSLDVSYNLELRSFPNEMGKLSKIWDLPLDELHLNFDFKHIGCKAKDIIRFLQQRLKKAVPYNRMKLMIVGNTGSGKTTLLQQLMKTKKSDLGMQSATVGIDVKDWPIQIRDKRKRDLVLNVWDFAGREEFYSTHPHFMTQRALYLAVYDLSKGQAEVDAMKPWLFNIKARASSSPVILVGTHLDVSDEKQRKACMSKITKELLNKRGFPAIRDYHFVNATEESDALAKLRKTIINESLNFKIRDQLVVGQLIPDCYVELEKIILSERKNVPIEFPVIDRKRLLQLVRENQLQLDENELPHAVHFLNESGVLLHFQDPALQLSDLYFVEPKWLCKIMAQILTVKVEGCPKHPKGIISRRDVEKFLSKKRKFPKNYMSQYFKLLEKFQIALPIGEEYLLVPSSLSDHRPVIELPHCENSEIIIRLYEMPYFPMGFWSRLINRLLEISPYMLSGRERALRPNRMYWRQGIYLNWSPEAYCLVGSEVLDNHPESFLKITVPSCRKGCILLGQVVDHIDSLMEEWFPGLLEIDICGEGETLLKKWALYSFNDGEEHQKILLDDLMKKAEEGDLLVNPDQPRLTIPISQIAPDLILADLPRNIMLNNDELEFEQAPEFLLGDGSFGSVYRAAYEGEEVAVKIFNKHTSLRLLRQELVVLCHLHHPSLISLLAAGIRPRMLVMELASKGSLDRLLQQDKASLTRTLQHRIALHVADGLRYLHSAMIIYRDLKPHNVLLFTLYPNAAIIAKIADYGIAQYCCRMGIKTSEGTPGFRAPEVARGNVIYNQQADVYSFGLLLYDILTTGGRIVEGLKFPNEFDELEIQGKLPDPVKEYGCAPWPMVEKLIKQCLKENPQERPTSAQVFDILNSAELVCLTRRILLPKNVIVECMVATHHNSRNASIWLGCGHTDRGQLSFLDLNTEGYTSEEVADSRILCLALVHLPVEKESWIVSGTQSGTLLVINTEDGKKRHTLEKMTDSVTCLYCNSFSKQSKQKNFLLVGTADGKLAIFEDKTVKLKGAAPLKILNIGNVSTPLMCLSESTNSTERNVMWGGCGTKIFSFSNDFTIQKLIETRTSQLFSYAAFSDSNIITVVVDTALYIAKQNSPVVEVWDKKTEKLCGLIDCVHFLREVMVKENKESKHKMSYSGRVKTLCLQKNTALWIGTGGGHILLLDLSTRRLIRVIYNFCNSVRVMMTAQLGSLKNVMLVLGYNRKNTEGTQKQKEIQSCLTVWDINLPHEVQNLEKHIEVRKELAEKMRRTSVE

| Compound | inhibition [1] | residual activity (Homo sapiens) [%] | inhibition [2] | residual activity [3] [%] | residual activity [4] [%] | residual activity [5] [%] | residual activity [6] [%] | residual activity [7] [%] |
| --- | --- | --- | --- | --- | --- | --- | --- | --- |
| C[C@@H](N)[C@H]1CC[C@H](C(=O)Nc2ccncc2)CC1 | inactive | 79 | Active | 52 |  |  |  |  |
| Cc1cncc2cccc(S(=O)(=O)N3CCCNC[C@@H]3C)c12 | inactive |  | Active |  | 100 | 101 | 113 | 105 |
| O=S(=O)(c1cccc2cnccc12)N1CCCNCC1 [FASUDIL] |  | 46 |  | 33 |  |  |  |  |
| CCn1c(-c2nonc2N)nc2cnc(Oc3cccc(NC(=O)c4ccc(OCCN5CCOCC5)cc4)c3)cc21 [GSK-269962A] | inactive |  |  |  | 83 | 72 | 104 | 122 |
| CC1=C(C(=O)Nc2cc3cn[nH]c3cc2F)C(c2ccc(C(F)(F)F)cc2)CC(=O)N1 (centres undefined) | inactive |  | Active |  | 97 | 112 | 97 | 102 |
| CCN(CC)CCNC(=O)c1c(C)[nH]c(/C=C2\C(=O)Nc3ccc(F)cc32)c1C | inactive |  |  |  |  |  |  |  |
